For test [1], the system named is MCF7. As to the kind of experiment: Induction of apoptosis in human MCF7 cells assessed as late apoptotic cells at 1 uM after 16 hrs by annexin-V FITC/propidium iodide staining based flow cytometric analysis relative to control. The format is functional. In a few lines: (§1)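 Cells were grown in DMEM with 10% heat-inactivated FBS at 37 °C and 5% CO₂, then plated at 500,000 cells/well in 24-well plates. They were treated from a DMSO stock (DMSO ≤0.1%) for 8, 12 or 16 h. After a PBS wash, cells were resuspended in binding buffer (10 mM HEPES pH 7.4, 2.5 mM CaCl₂, 140 mM NaCl, 0.1% BSA), stained 40 min with FITC-annexin V, then with PI, and run on the flow cytometer immediately. Values are the mean of three independent experiments.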
For orientation: A flow cytometer gives signals particle by particle.

The test system of test [2] is HeLa. As to the kind of experiment: Induction of ROS generation in human HeLa cells at 5 uM after 8 hrs by DCFH-DA staining-based fluorescence spectrophotometric analysis relative to control. It is filed as functional. The method, boiled down:
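DCFH-DA ROS: HeLa or MCF-7 cells at 2×10^6/well cultured 12 h, treated 4 or 8 h; t-BHP (10 μM) is the positive control. DCFH-DA 10 μM added for 10 min at 37 °C, cells washed twice with PBS. Fluorescence read at ex 485/em 520 nm. For the NAC arm, NAC (5 mM) is added to the medium before treatment.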

The test system of test [3] is HeLa. As to the kind of experiment: Induction of apoptosis in human HeLa cells assessed as viable cells at 1 uM after 12 hrs by annexin-V FITC/propidium iodide staining based flow cytometric analysis relative to control. The format is functional. As to conditions: read-out: Activity. In a few lines: as §1
The target in test [4] is Mitogen-activated protein kinase; ERK1/ERK2 (Homo sapiens) (UniProt P27361+P28482). As to the kind of experiment: Activation of ERK1/2 phosphorylation in human MCF7 cells assessed as increase in ratio of phosphorylated ERK1/2 to total ERK1/2 level at 5 uM in presence of ERK1/2 inhibitor PD98059 by ELISA. It is filed as cell-based. The method, boiled down: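 Cell-based ELISA: HeLa or MCF-7 cells (20×10^3/well) grown overnight at 37 °C, 5% CO2, treated with 5 μM, then fixed and blocked. Probed with rabbit anti-total and anti-phospho P38, JNK or ERK1/2 (1:100), then HRP anti-rabbit IgG. Result is the phospho/total ratio; inhibitor arms use […], […] or SP600125. n=3.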
Sequence of Mitogen-activated protein kinase; ERK1/ERK2 (Homo sapiens) (P27361 whole entry, looked up): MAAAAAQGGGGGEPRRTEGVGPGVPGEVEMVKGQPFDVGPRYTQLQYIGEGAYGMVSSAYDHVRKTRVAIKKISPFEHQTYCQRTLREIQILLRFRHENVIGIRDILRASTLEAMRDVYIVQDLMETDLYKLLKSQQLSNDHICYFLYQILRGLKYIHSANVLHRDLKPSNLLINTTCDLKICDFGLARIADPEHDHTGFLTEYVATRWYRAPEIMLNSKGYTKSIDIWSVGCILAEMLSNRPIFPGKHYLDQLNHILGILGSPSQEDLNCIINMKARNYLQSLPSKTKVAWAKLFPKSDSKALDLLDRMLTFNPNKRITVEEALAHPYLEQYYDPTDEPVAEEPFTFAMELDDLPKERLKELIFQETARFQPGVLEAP
Sequence of Mitogen-activated protein kinase; ERK1/ERK2 (Homo sapiens) (P28482 whole entry, looked up): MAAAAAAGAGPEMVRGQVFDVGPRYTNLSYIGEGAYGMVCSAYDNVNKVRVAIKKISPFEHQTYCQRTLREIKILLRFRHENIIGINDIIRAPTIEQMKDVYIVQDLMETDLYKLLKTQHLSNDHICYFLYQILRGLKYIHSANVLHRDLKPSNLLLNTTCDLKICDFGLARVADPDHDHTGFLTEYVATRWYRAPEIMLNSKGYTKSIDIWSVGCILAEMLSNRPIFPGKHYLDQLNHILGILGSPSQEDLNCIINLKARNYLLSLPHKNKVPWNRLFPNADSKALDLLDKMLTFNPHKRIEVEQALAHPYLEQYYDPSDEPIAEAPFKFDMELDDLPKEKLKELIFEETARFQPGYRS
Background: An ELISA detects its analyte on a solid surface through an enzyme-linked reagent.

The test system of test [5] is MCF7. Put plainly: Induction of ERK/MAPK signal transduction pathway in human MCF7 cells assessed as increase in p21 level. The format is cell-based.
Test [6] deals with HeLa. Put plainly: Induction of caspase-dependent apoptosis in human HeLa cells assessed as activation of caspase-3 at 1 to 3 uM after 24 hrs by Western blot analysis. The format is functional, cell-based. The method, boiled down:
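Cleaved caspase-3 immunoblot. Cells were exposed at 1, 3 and 5 µM for 24 h at 37 °C, with paclitaxel 3 µM as positive control. Lysis was in ice-cold Triton X-100 buffer, and protein was measured by BCA. Lysates were separated by electrophoresis, transferred to nitrocellulose and blocked in milk. Primary antibody was applied overnight at 4 °C and secondary for 1 h at 28 °C. Detection was by enhanced chemiluminescence.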
(In general: Immunoblotting shows a protein as a band on a membrane.)

For test [7], the system named is MCF7. Put plainly: Induction of caspase-dependent apoptosis in human MCF7 cells assessed as activation of caspase-8 at 1 to 3 uM after 24 hrs by Western blot analysis. The format is functional, cell-based. The method, boiled down:
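Cells were treated at 1, 3 and 5 µM for 24 h at 37 °C. Lysis was in ice-cold Triton X-100 buffer with protease and phosphatase inhibitors; nuclear proteins were extracted separately. Protein was quantified by BCA. Lysates were separated by electrophoresis, transferred to nitrocellulose and blocked in non-fat milk for 1 h. Primary antibody was applied overnight at 4 °C and secondary for 1 h at 28 °C. Detection was by enhanced chemiluminescence.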

Test [8] has as its system MCF7. Put plainly: Induction of apoptosis in human MCF7 cells assessed as early apoptotic cells at 1 uM after 8 hrs by annexin-V FITC/propidium iodide staining based flow cytometric analysis relative to control. The format is functional. The method, boiled down: as §1
Test [9] has as its system HeLa. As to the kind of experiment: Induction of ROS generation in human HeLa cells at 5 uM after 24 hrs by CM-H2DCFDA staining-based FACS analysis. The format is functional, cell-based. The method, boiled down:
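CM-H2DCFDA ROS: HeLa or MCF-7 cells at 2×10^6/well in 6-well plates treated with 5 μM (final) for 12 or 24 h at 37 °C. Cells harvested, washed with PBS, stained with CM-H2DCFDA in PBS 30 min at 37 °C, washed with ice-cold PBS. Read by FACScan with 488 nm argon laser.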

Molecules are shown by their SMILES. The source made the active and inactive calls. The rule behind the calls is not given here.

Turning to `Cn1cc(/C=N\NC(=O)c2cn(C)c3ccc(Br)cc23)c2ccccc21`, the Activity came to 58.43% in test [1], 58.9% in test [2] and 2.26% in [8]. Further, the viability at 1 µM in test [3] was found to be 47.8%. The result in test [4], in [6] and in test [7] was inactive. The result in test [5] and in test [9] was Active.

Source of the values: ChEMBL document CHEMBL4316598, “Synthesis, antiproliferative and apoptosis induction potential activities of novel bis(indolyl)hydrazide-hydrazone derivatives” (Bioorg Med Chem, 2019).
